How the values were obtained:
Type in all cases: ADME, cell-based
Details in all cases: 0.5 h
9L [1] = experiment: Drug uptake in rat 9L cells assessed as intracellular accumulation after 30 mins measured per 5 x 10^5 cells by gamma-counter in presence of alanine-cysteine-serine
Outline: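 9L rat gliosarcoma cells were grown in DMEM with 10% fetal calf serum and penicillin/streptomycin at 37 °C under 5% CO2, trypsinized and washed in HBSS. About 5 × 10^5 cells were incubated with 5 µCi tracer in amino-acid-free HBSS with 10 mM ACS (equimolar Ala/Cys/Ser) for 30 min at 37 °C, run in triplicate. Cells were centrifuged and rinsed twice with ice-cold HBSS, then gamma counted with decay correction. Results are % of standard per 5 × 10^5 cells.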

9L [2] = experiment: Drug uptake in rat 9L cells assessed as intracellular accumulation after 30 mins measured per 5 x 10^5 cells by gamma-counter
Outline: (§1)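 9L cells were grown in DMEM with 10% FCS and penicillin/streptomycin, then trypsinized and washed twice in HBSS. About 5 × 10^5 cells received 5 µCi tracer in amino acid-free HBSS for 30 min at 37 °C, without or with 10 mM BCH (L-type inhibitor). Cells were centrifuged and rinsed twice with ice-cold HBSS, then gamma-counted with decay correction. Uptake expressed as % of standard per 5 × 10^5 cells. Triplicates, 1-way ANOVA.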

9L [3] = experiment: Drug uptake in rat 9L cells assessed as intracellular accumulation after 30 mins measured per 5 x 10^5 cells by gamma-counter in presence of 2-aminobicyclo[2.2.1]-heptane-2-carboxylic acid; outline: as §1

Drug uptake (9L [1]): 0.18 %ID
Drug uptake (9L [2]): 12.3 %ID
Drug uptake (9L [3]): 2.9 %ID
Structure (SMILES): N[C@]1(C(=O)O)C[C@@H]([18F])C1 [FLUCICLOVINE F18]

From ChEMBL document CHEMBL1152757, “Stereoselective synthesis and biological evaluation of syn-1-amino-3-[18F]fluorocyclobutyl-1-carboxylic acid as a potential positron emission tomography brain tumor imaging agent” (Bioorg Med Chem, 2009)
